System: RAW264.7
Assay: Antiinflammatory activity in mouse RAW264.7 cells assessed as inhibition of LPS-induced NO production
Assay type: functional, cell-based
In short: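 RAW 264.7 cells seeded at 2 × 10^5 cells/mL, stimulated with 1 µg/mL LPS with or without test compound, 37 °C for 24 h. Nitrite in cell-free supernatant measured by Griess reagent (sulfanilamide in phosphoric acid plus N-(1-naphthyl)ethylenediamine), absorbance at 550 nm against sodium nitrite standard curve. IC50 for 50% NO inhibition; triplicate, mean ± SD. Viability checked by CCK assay.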

Row | Structure (SMILES) | IC50 [µM]
1 | COc1cc2ccc3cc(O)ccc3c2c(OC)c1O | 35.7
2 | COc1c(O)cc2ccc3c(OC)ccc(O)c3c2c1OC | 20.4
3 | COc1cc(O)cc(CCc2ccc(OC)c(OC)c2)c1 | > 50
4 | COc1c(O)c(O)cc2ccc3cccc(O)c3c12 [FIMBRIOL B] | 28.9
5 | COc1cc(O)cc(CCc2ccc(O)c(OC)c2)c1 [GIGANTOL] | > 50
6 | COc1cc(O)cc2c1-c1c(O)cccc1CC2 [HIRCINOL] | 26.4
7 | COc1cc(CCc2cc(OC)c(O)c(OC)c2)ccc1O [MOSCATILIN] | 27.6
8 | N=C(N)NN [PIMAGEDINE] | 17.5

Results, then the compound that gave them:

Row | IC50 [µM] | Structure (SMILES)
9 | 12 | COc1cc2c(c(O)c1OC)-c1ccc(O)cc1CC2 [EPHEMERANTHOL A]
10 | 17.6 | COc1c(O)c(O)cc2c1-c1c(O)cccc1CC2 [EPHENERANTHOL C]
11 | 19.5 | COc1c(O)cc2c(c1OC)-c1ccc(O)cc1CC2 [ERIANTHRIDIN]
12 | 34.1 | COc1cc2c(c(OC)c1O)-c1ccc(O)cc1CC2 [FLAVANTHRIDIN]
13 | 9.6 | COc1cc(O)c2c(c1)CCc1cc(O)ccc1-2 [LUSIANTHRIDIN]
